Experimental data reported in ChEMBL document CHEMBL1139139, “Discovery of novel 2,3-diarylfuro[2,3-b]pyridin-4-amines as potent and selective inhibitors of Lck: synthesis, SAR, and pharmacokinetic properties” (Bioorg Med Chem Lett, 2007).

Legend:
[1] = biological target: Vascular endothelial growth factor receptor 2 (Homo sapiens, UniProt P35968); test: Inhibition of KDR
Activated CDC42 kinase 1 = Activated CDC42 kinase 1 (Homo sapiens, UniProt Q07912); test: Inhibition of Ack1
[2] = biological target: T1, Tyrosine-protein kinase JAK3 (Homo sapiens, UniProt P52333); test: Inhibition of JAK3
T1 sequence (P52333 whole entry): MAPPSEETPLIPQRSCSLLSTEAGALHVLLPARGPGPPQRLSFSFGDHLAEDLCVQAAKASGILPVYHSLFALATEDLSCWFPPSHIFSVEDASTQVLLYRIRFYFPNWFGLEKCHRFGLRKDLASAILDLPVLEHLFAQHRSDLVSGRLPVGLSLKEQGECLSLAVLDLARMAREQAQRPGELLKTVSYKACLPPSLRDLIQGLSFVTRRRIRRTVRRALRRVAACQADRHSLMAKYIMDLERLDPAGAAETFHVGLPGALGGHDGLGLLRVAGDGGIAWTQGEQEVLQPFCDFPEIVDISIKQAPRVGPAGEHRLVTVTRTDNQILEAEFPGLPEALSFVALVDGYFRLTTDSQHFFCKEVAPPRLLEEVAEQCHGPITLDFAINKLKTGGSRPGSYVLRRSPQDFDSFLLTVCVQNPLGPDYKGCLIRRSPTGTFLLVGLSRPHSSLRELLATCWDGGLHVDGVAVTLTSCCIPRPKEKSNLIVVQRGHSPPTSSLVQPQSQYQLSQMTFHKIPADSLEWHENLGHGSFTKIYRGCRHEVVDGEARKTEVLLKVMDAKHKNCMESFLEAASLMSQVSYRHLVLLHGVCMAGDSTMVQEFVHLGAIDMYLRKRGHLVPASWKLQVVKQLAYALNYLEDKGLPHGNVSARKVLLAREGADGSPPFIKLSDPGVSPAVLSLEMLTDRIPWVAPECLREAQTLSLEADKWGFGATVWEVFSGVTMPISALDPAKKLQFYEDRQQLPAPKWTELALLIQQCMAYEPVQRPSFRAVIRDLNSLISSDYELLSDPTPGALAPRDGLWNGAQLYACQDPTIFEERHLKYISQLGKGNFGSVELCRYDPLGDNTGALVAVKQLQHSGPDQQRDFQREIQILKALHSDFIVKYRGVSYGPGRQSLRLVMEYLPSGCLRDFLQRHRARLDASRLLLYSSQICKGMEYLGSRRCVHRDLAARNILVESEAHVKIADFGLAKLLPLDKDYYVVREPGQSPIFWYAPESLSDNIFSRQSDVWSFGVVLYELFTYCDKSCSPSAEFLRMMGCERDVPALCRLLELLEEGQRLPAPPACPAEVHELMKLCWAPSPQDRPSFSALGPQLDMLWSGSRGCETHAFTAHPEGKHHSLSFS

T-cell [3] = test: Inhibition of anti-CD3/CD28-induced IL2 secretion in human T cells; format: functional, cell-based
In short: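 Human T cells stimulated with anti-CD3/CD28, with IL-2 secretion as read-out. IC50 determined.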

T-cell [4] = test: Inhibition of T cell activation in human mixed lymphocyte reaction; format: functional, cell-based
[5] = Clearance in Sprague-Dawley rat at 1 mg/kg, iv; format: ADME, organism-based; design: dose 1 mg/kg, route intravenous; conditions: in vivo
[6] = Volume of distribution at steady state Sprague-Dawley rat at 1 mg/kg, iv; format: ADME, organism-based; design: dose 1 mg/kg, route intravenous; conditions: in vivo, read-out: Vdss
[7] = (§1) Half life in Sprague-Dawley rat at 1 mg/kg, iv; format: ADME, organism-based; design: dose 1 mg/kg, route intravenous; conditions: Sprague-Dawley, in vivo
[8] = biological target: Tyrosine-protein kinase Lck (Homo sapiens, UniProt P06239); test: Inhibition of Lck by HTRF assay
Sequence of Tyrosine-protein kinase Lck (P06239 whole entry): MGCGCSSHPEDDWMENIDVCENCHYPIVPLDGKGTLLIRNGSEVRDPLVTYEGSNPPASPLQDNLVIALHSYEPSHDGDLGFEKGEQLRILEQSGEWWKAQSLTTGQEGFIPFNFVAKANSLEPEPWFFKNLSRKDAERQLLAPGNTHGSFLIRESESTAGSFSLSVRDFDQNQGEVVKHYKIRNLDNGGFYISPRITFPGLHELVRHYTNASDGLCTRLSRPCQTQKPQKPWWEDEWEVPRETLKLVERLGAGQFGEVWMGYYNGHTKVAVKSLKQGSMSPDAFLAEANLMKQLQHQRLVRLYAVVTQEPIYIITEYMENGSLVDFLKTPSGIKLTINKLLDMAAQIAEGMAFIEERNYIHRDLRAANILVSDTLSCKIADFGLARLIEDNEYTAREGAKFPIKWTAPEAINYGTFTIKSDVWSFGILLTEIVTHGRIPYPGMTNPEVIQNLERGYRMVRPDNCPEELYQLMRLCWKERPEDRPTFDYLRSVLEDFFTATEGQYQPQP

Rattus norvegicus = test: as §1; format: ADME, organism-based; design: dose 1 mg/kg, route intravenous; conditions: in vivo

Sequence of Activated CDC42 kinase 1 (Q07912 whole entry): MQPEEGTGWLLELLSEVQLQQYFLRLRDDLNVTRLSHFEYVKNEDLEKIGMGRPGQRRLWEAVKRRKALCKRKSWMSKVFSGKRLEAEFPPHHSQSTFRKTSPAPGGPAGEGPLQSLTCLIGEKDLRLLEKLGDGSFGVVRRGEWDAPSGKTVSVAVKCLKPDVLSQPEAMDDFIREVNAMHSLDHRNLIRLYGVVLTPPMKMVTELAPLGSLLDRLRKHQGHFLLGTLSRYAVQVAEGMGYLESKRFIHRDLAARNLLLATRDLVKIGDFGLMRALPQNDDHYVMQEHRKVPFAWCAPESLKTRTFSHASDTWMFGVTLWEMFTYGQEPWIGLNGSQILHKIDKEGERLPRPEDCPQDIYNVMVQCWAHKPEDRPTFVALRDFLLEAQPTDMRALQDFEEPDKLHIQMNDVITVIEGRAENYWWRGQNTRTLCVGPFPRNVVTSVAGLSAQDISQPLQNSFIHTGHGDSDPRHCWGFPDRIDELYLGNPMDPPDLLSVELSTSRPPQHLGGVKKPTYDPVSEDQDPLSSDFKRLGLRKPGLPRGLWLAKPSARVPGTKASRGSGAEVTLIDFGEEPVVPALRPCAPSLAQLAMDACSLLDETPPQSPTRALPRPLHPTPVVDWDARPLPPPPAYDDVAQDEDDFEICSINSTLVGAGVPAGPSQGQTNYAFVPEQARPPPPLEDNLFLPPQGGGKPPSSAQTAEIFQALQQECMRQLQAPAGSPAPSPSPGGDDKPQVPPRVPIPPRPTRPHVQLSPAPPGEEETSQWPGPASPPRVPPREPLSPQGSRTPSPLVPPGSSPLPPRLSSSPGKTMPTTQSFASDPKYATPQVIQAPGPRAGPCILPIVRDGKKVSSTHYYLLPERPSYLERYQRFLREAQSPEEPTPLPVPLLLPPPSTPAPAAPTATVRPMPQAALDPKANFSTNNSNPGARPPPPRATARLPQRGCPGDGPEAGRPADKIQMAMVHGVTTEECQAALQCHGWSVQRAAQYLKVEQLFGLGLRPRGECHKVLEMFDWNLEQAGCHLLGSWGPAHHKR
Sequence of Vascular endothelial growth factor receptor 2 (P35968 whole entry): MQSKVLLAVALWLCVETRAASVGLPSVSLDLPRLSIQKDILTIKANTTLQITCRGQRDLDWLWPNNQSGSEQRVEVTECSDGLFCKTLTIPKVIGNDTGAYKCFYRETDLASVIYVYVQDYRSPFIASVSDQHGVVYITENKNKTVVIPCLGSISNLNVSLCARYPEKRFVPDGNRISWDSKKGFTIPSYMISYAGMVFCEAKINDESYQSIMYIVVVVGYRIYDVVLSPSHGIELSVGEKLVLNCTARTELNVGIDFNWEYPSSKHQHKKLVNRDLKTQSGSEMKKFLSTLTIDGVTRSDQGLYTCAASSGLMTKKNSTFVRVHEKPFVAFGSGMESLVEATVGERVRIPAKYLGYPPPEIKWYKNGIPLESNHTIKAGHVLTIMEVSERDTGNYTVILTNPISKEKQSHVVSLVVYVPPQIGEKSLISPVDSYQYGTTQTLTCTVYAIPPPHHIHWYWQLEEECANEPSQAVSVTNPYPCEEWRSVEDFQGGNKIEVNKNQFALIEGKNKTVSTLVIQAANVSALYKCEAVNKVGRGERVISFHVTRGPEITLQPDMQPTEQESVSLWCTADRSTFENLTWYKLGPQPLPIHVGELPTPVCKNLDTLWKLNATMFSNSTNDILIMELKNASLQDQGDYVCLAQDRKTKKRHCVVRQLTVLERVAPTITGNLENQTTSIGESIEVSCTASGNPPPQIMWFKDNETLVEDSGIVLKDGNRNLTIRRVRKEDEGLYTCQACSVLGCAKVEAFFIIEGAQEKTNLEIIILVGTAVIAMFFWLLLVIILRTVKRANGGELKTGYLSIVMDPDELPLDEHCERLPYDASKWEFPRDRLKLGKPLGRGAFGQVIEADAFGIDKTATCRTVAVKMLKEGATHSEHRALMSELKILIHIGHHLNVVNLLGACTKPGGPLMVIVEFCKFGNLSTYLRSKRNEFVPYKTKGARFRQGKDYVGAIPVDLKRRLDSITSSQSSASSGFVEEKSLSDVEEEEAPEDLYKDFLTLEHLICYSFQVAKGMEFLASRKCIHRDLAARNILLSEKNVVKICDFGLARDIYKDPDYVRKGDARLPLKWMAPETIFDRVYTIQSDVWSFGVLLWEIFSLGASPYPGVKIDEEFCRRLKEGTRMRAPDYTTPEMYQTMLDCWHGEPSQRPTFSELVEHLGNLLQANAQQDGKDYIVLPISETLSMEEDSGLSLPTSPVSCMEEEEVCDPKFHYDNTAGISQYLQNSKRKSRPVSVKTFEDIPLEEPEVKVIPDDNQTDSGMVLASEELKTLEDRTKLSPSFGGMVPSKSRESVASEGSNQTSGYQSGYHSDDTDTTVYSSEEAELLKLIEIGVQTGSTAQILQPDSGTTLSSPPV

IC50 [1] [nM]	IC50 (Activated CDC42 kinase 1) [nM]	IC50 [2] [nM]	IC50 (T-cell [3]) [nM]	IC50 (T-cell [4]) [nM]	clearance [5] [mL/min/kg]	Vd [6] [L/kg]	half-life [7] [h]	IC50 [8] [nM]	t1/2 (Rattus norvegicus) [h]	Compound
1700	930	1400	–	–	–	–	–	–	–	c1ccc(-c2c(-c3ccc(OCCN4CCCCC4)cc3)oc3nccc(NCCCn4ccnc4)c23)cc1
57	150	32	130	14	128	4.7	5.3	–	–	c1ccc(-c2c(-c3ccc(OCCN4CCOCC4)cc3)oc3nccc(NCCN4CCNCC4)c23)cc1
2600	–	–	710	–	–	–	–	–	–	c1ccc(-c2oc3ncnc(NCCN4CCNCC4)c3c2-c2ccccc2)cc1
67	180	44	250	18	–	–	–	19	3.1	CC(C)N(CCOc1ccc(-c2oc3nccc(NCCN4CCNCC4)c3c2-c2ccccc2)cc1)C(C)C
100	120	71	510	61	188	60	4.7	29	–	c1ccc(-c2c(-c3ccc(OCCN4CCCCC4)cc3)oc3nccc(NCCN4CCNCC4)c23)cc1
4700	180	80	–	–	–	–	–	1600	–	c1ccc(-c2c(-c3ccc(OCCN4CCCCC4)cc3)oc3nccc(NCCc4ccncc4)c23)cc1
160	84	25	470	57	192	7.2	0.8	–	–	c1ccc(-c2c(-c3ccc(OCCn4ccnc4)cc3)oc3nccc(NCCN4CCNCC4)c23)cc1
370	20	37	–	–	–	–	–	–	–	c1ccc(-c2c(-c3ccc(OCCN4CCCCC4)cc3)oc3nccc(NCCc4cccnc4)c23)cc1
360	420	140	1200	620	20	2.3	1.5	–	–	c1ccc(-c2oc3nccc(NCCN4CCNCC4)c3c2-c2ccccc2)cc1
4200	110	26	5200	4000	–	–	–	2100	–	c1ccc(-c2oc3nccc(NC[C@@H]4CCCO4)c3c2-c2ccccc2)cc1
210	170	110	650	170	–	–	–	–	–	c1ccc(-c2c(-c3ccc(OCCN4CCCC4)cc3)oc3nccc(NCCN4CCNCC4)c23)cc1
